This is one part of a sample in which hits are shown more often than they occur.
A1 apoptosis 2 = blocks A1, raising caspase activity. MEF A1-2A-BIM cells, caspase-Glo luminescence, 3 h; percent of clofoctol response, DMSO zero. caspase activation, % (concentration not given with the values). 24,000 tested, under 10 active. AID 2465; in the data active means caspase activation above about 5.9%
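Material: mouse embryonic fibroblasts co-expressing A1 and BIM (A1-2A-BIM), primed for A1 dependence / Quantity: 2500 cells/well / Buffer or medium: RPMI-1640 growth medium with 10% FBS / Doses: 50 nL compound per well, pinned / Schedule: 3 h compound exposure at 37 °C / Signal: Caspase-Glo luminescence (DEVD substrate) / Measure: Caspase-3/7 activation, seen as rise in luminescence signal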
T cruzi HTS = blocks T. cruzi growth inside host cells; intracellular Trypanosoma cruzi in host cells, plate reader; activity score (inhibition), % at 5.01 µM; 22,000 tested, 4.9% active; AID 651903; in the data active means activity score above about 55%;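 further: parasites and compound incubated about four days before reading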
INS-1E ATP HTS = INS-1E beta cell protection from cytokine death; 20,000 tested, 0.1% active; protection from cytokine-induced ATP loss, % at 10 µM; AID 488910; INS-1E cytokine-induced death, ATP luminescence, 48 h; normalised: neutral wells 0, positive control 100;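 active means mean replicate protection from cytokine-induced ATP loss at least 50% and at least 75% of replicates each reaching 50%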
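Assay system: INS-1E rat insulinoma cells. Amount: 8000 cells per well. Medium: phenol-red-free RPMI with 5% fetal bovine serum. Reagent: IL-1β, TNF-α and IFN-γ cytokine mix. Doses: one compound concentration, pin transfer. Schedule: 48 h co-treatment, 10 min post-lysis read. Detection: CellTiter-Glo luminescence measuring cellular ATP.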
Each line names hits and unclear results; the compound was inactive in the other large screens.

O=C(N/N=C/c1ccc(OCc2ccccc2)cc1O)c1ccccn1	none (no result: T cruzi HTS, INS-1E ATP HTS)
C[C@@H]1CCCCO[C@@H](CN(C)C(=O)CCC(F)(F)F)[C@H](C)CN([C@@H](C)CO)C(=O)c2cc(NS(=O)(=O)c3ccc(Cl)cc3)ccc2O1	none (no result: T cruzi HTS, INS-1E ATP HTS)
C[C@H]1CN([C@@H](C)CO)C(=O)c2cc(NC(=O)C3CCCCC3)ccc2O[C@H]1CN(C)C	none (no result: A1 apoptosis 2, INS-1E ATP HTS)
C[C@@H]1CCCCO[C@@H](CN(C)C(=O)Nc2ccc(C(F)(F)F)cc2)[C@@H](C)CN([C@H](C)CO)C(=O)c2cc(NC(=O)Cc3ccccc3)ccc2O1	T cruzi HTS 59 (no result: A1 apoptosis 2)
C[C@@H]1CN([C@H](C)CO)C(=O)c2cc(NC(=O)Nc3ccc(C(F)(F)F)cc3)ccc2O[C@@H]1CN(C)CC1CCCCC1	none (no result: A1 apoptosis 2)
C[C@@H]1CN([C@H](C)CO)C(=O)c2cc(NS(=O)(=O)c3cn(C)cn3)ccc2O[C@@H](C)CCCCO[C@@H]1CN(C)C(=O)c1ccncc1	none (no result: T cruzi HTS, INS-1E ATP HTS)
COc1ccc(S(=O)(=O)Nc2ccc3c(c2)C(=O)N([C@H](C)CO)C[C@@H](C)[C@H](CN(C)C(=O)Nc2ccccc2)OCCCC[C@H](C)O3)cc1	none (no result: T cruzi HTS, INS-1E ATP HTS)
C[C@@H]1CN([C@@H](C)CO)C(=O)c2cccc(NC(=O)c3nc4ccccc4s3)c2O[C@H]1CN(C)Cc1ccc(C(=O)Nc2ccccc2N)cc1	T cruzi HTS 70 (no result: A1 apoptosis 2)
C[C@H](CO)N1C[C@H](C)[C@@H](CN(C)S(=O)(=O)c2ccccc2)Oc2c(NC(=O)c3nc4ccccc4s3)cccc2C1=O	none (no result: A1 apoptosis 2)
C[C@@H]1CN([C@@H](C)CO)C(=O)c2cccc(NC(=O)c3nc4ccccc4s3)c2O[C@@H]1CN(C)Cc1ccc(C(=O)O)cc1	none (no result: A1 apoptosis 2)
O=C(NO)c1ccc(C(=O)N/N=C/c2ccc3c(c2)CCO3)cc1	none (no result: A1 apoptosis 2)
C[C@@H]1CCCCO[C@H](CN(C)C(=O)Nc2ccc(F)cc2)[C@@H](C)CN([C@H](C)CO)C(=O)c2cc(NC(=O)Nc3ccc(F)cc3)ccc2O1	T cruzi HTS 59
O=C(N/N=C/c1ccc(S(=O)(=O)O)o1)c1ccccn1	none (no result: A1 apoptosis 2)
C[C@H]1CN([C@@H](C)CO)C(=O)Cc2cc(NC(=O)Nc3ccc(F)cc3)ccc2O[C@@H]1CN(C)Cc1ccc(C(=O)Nc2ccccc2N)cc1	none
C[C@H](CO)N1C[C@H](C)[C@H](CN(C)Cc2ccccc2)Oc2ncc(-c3cc4ccccc4o3)cc2C1=O	T cruzi HTS 59.0 (no result: INS-1E ATP HTS)
O=C(NO)c1cccc(C(=O)N/N=C/c2ccccn2)c1	none
Cc1ccc(S(=O)(=O)Nc2ccc3c(c2)CC(=O)N([C@H](C)CO)C[C@@H](C)[C@@H](CN(C)Cc2ccc(Cl)c(Cl)c2)O3)cc1	T cruzi HTS 70.8 (no result: A1 apoptosis 2)
COc1ccc(C#Cc2cnc3c(c2)C(=O)N([C@H](C)CO)C[C@H](C)[C@H](CN(C)C)O3)cc1OC	T cruzi HTS 83 (no result: INS-1E ATP HTS)
C[C@H](CO)N1C[C@H](C)[C@H](CN(C)S(=O)(=O)c2ccccc2)Oc2ncc(-c3cc4ccccc4o3)cc2C1=O	T cruzi HTS 61.6 (no result: INS-1E ATP HTS)
C[C@@H]1CN([C@@H](C)CO)C(=O)c2cc(NC(=O)Nc3ccc(C(F)(F)F)cc3)ccc2O[C@H]1CN(C)Cc1ccc(C(=O)Nc2ccccc2N)cc1	none (no result: A1 apoptosis 2)
C[C@H]1CN([C@@H](C)CO)C(=O)c2cccc(NC(=O)c3nc4ccccc4s3)c2O[C@@H]1CN(C)Cc1ccccc1	none (no result: A1 apoptosis 2)
COc1ccc(S(=O)(=O)N(C)C[C@@H]2Oc3c(NC(=O)Nc4cccc5ccccc45)cccc3C(=O)N([C@@H](C)CO)C[C@H]2C)cc1	INS-1E ATP HTS 81.2
C[C@@H]1CN([C@H](C)CO)C(=O)c2cccc(NC(=O)c3ccncc3)c2O[C@H]1CN(C)Cc1ccc2c(c1)OCO2	T cruzi HTS 87
C[C@@H]1CN([C@@H](C)CO)C(=O)c2cc(N(C)C)ccc2O[C@H]1CN(C)Cc1ccc(C(=O)Nc2ccccc2N)cc1	none (no result: A1 apoptosis 2)
COc1ccc(CN(C)C[C@@H]2Oc3ccc(NS(=O)(=O)c4ccc(Cl)cc4)cc3CC(=O)N([C@@H](C)CO)C[C@H]2C)cc1	none (no result: T cruzi HTS, INS-1E ATP HTS)
C[C@@H]1CN([C@H](C)CO)C(=O)c2cc(NC(=O)Nc3ccc(C(F)(F)F)cc3)ccc2O[C@H]1CN(C)Cc1ccc(C(=O)Nc2ccccc2N)cc1	T cruzi HTS 56.9
C[C@@H]1CN([C@@H](C)CO)C(=O)Cc2cc(NS(=O)(=O)c3ccc(Cl)cc3)ccc2O[C@@H]1CN(C)Cc1ccccc1	none
O=C(O)CCCCCCC(=O)N/N=C/c1ccc[nH]1	none (no result: A1 apoptosis 2)
COc1ccc(S(=O)(=O)Nc2ccc3c(c2)CC(=O)N([C@@H](C)CO)C[C@@H](C)[C@@H](CN(C)Cc2ccc(Cl)c(Cl)c2)O3)cc1	T cruzi HTS 63 (no result: A1 apoptosis 2)
COc1ccc([Si](C)(C)[C@@H]2[C@@H](CCO)O[C@]3(C(=O)N(Cc4ccc(N5CCC5=O)cc4)c4ccccc43)[C@H]2C)cc1	none (no result: T cruzi HTS, INS-1E ATP HTS)
C[C@H]1CN([C@@H](C)CO)C(=O)c2cccc(NC(=O)c3nc4ccccc4s3)c2O[C@@H]1CN(C)Cc1ccc2c(c1)OCO2	T cruzi HTS 59.1 (no result: A1 apoptosis 2)
C#Cc1ccc(OC)c(OC)c1	none (no result: T cruzi HTS, INS-1E ATP HTS)
C[C@@H]1C=C(C(=O)Nc2ccccc2)O[C@H](OCCCCO)C1	none (no result: T cruzi HTS, INS-1E ATP HTS)
O=C(NO)c1ccc(C(=O)N/N=C/c2ccoc2)cc1	none
C=CCOC(=O)[C@H]1[C@@H]2C(=O)O[C@@H](c3ccccc3)[C@@H](c3ccccc3)N2[C@@H](c2ccc(OCCOC(=O)[C@@H]3C[C@@H]4C(=O)N[C@@H](Cc5ccccc5)C(=O)N4[C@@H]3c3cccc(OCCO)c3)cc2)[C@]12C(=O)Nc1ccc(I)cc12	none (no result: T cruzi HTS, INS-1E ATP HTS)
C[C@@H]1CCCCO[C@H](CN(C)C(=O)c2ccccc2)[C@H](C)CN([C@H](C)CO)C(=O)c2cc(NS(C)(=O)=O)ccc2O1	none (no result: T cruzi HTS, INS-1E ATP HTS)
Cc1noc(C)c1S(=O)(=O)Nc1ccc2c(c1)C(=O)N([C@@H](C)CO)C[C@H](C)[C@@H](CN(C)Cc1ccc(C(=O)Nc3ccccc3N)cc1)O2	none
C[C@@H]1CN([C@@H](C)CO)C(=O)Cc2cc(NC(=O)Cc3cn(C)c4ccccc34)ccc2O[C@@H]1CN(C)Cc1ccccc1	none
C[C@H]1CN([C@@H](C)CO)C(=O)Cc2cc(NC(=O)NC3CCCCC3)ccc2O[C@@H]1CN(C)S(=O)(=O)c1cccs1	none
COc1ccc(NCc2ccc(C(=O)Nc3ccccc3N)cc2)cc1OC	none (no result: T cruzi HTS, INS-1E ATP HTS)
C[C@@H]1CN([C@@H](C)CO)C(=O)Cc2cc(NC(=O)Nc3ccc(F)cc3)ccc2O[C@H]1CN(C)Cc1ccc(C(=O)Nc2ccccc2N)cc1	none (no result: T cruzi HTS, INS-1E ATP HTS)
COC(=O)CCCCCCC(=O)NN=C1CCCCCC1	none
C[C@@H]1CN([C@H](C)CO)C(=O)c2cccc(NC(=O)c3nc4ccccc4s3)c2O[C@@H]1CN(C)Cc1ccc(-c2ccccc2)cc1	none
